# ALR H2O2 inh: human ALR oxidase inhibition via reduced H2O2; hit rate 3.8% among 290,000; P55789; inhibition, % (concentration not given with the values); purified ALR, DTT oxidation, H2O2 HRP-luminol luminescence;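 active means mean replicate inhibition above about 79%, with every replicate also reaching it, limit read from the data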
# Target sequence (P55789 whole entry, looked up): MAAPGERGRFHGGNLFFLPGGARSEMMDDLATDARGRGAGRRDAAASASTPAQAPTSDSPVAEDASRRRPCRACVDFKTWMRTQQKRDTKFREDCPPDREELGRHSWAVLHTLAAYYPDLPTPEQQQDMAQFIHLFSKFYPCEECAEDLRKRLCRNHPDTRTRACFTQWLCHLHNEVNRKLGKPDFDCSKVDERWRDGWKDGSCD
# ZTA counter: counter-screen for EBNA-1 inhibitors: inhibitors of Epstein-Barr virus ZTA | P03206 | ZTA-DNA binding, fluorescence polarization | inhibition, % at 11 µM | hit rate 0.15% among 320,000; in the data active means inhibition above about 33%
# Target sequence (P03206 whole entry, looked up): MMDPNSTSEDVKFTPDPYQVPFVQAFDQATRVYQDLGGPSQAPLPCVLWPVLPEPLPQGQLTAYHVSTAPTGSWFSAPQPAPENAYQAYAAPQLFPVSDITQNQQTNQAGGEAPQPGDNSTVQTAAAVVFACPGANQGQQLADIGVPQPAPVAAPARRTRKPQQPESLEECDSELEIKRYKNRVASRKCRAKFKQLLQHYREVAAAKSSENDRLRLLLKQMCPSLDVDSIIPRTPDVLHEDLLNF
# HCV NS3 hel inh: HCV NS3 helicase inhibition; NS3 helicase DNA unwinding, Cy5 molecular beacon fluorescence; hit rate 0.56% among 290,000; AID 1800; inhibition, % at 10.9 µM;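 active means inhibition above the mean of all tested compounds plus 3 SD, set per campaign, cut at about 35% in these data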;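 further: 0% = DMSO wells and 100% = thioflavine S control wells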
#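 Assay system – hepatitis C virus NS3 helicase domain fragment enzyme · Buffer or medium – MOPS pH 6.5, MgCl2, DTT, Tween20, BSA · Reagent – Cy5/quencher beacon DNA duplex and ATP to start · Compound – single 10.9 µM dose · Timing – 1 h at 25 °C · Technique – Cy5 beacon fluorescence read at start and 1 h · Measure – % inhibition of unwinding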
# core dimer inh: HCV core protein dimerization inhibition; TR-FRET GST/Flag-core106 dimerization, 1536-well; inhibition, % at 5 µM; hit rate 0.33% among 300,000; AID 1899;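 active means inhibition above the mean of all tested compounds plus 3 SD, set per screening campaign, cut at about 45% in these data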
#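 System: GST-tagged and Flag-tagged HCV core protein residues 1-106 / Input: core106 proteins, GST 13.5 nM and Flag 17 nM / Buffer or medium: KF-containing HEPES buffer, pH 7.45, DTT, CHAPS, BSA / Probe or stimulus: Eu-anti-GST and XL665-anti-Flag labelled anti-tag antibodies / Schedule: 4 h, 22.5 °C incubation / Technique: TR-FRET 671 and 617 nm emission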
# M18AAP inhibitor: blocks P. falciparum M18 aspartyl aminopeptidase | recombinant PfM18AAP, H-Glu-NHMec fluorogenic cleavage | inhibition, % at 7.35 µM | hit rate 1.2% among 290,000 | AID 1822;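 active means inhibition above the campaign mean inhibition over all tested compounds plus 3 SD, cut at about 28% in these data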;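 further: 0% = plate median of test compound wells and 100% = 2 mM ZnCl2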
# EBNA-1 inhibitor: blocks EBNA-1 binding to DNA; inhibition, % at 14.8 µM; EBNA-1 DNA binding, fluorescence polarization; hit rate 0.34% among 300,000; in the data active means inhibition above about 28%
# Numbers without * were called inactive; x = no result given. Most compounds without a hit are left out; they make up all but 5.2% or so of the library.
SMILES,ALR H2O2 inh,ZTA counter,HCV NS3 hel inh,core dimer inh,M18AAP inhibitor,EBNA-1 inhibitor
Cc1ccc(NC(N)=S)cc1C,-10,6,0,-1,-2,-6
Cc1ccccc1OCCCC(=O)Nc1nccs1,94*,1,5,-2,-5,0
O=C(NC(=S)N(Cc1ccccc1)c1ccccn1)C1CC1,99*,-4,4,0,1,-3
O=C(O)c1ccn(CSc2cc(Cl)ccc2Cl)n1,0,-2,x,x,x,x
Cc1cc(C)nc(NS(=O)(=O)c2ccc(NC(=O)CSc3nc4ccccc4[nH]3)cc2)n1,5,-24,1,-4,-4,0
COc1ccc(CSCC(=O)Nc2ccccc2)cc1[N+](=O)[O-],99*,4,8,0,-6,0
CSCCCNC(=S)Nc1ccc(N2CCOCC2)cc1N1CCOCC1,96*,2,0,-1,3,11
COc1ccccc1S(=O)(=O)Cc1ccc(C(=O)N2CCCC2)o1,93*,-7,2,0,4,4
Cc1ccc(CN(C(=O)c2ccc([N+](=O)[O-])cc2)C2CCS(=O)(=O)C2)o1 (stereo not given),-15,5,9,0,-9,4
COCCCNC(=S)N1CCN(C(c2ccccc2)c2ccccc2)CC1,-8,x,4,x,-10,x
C=CCc1cccc(C=Nc2ccc(Br)cc2)c1O,-2,8,3,4,3,5
Cc1ccc(S(=O)(=O)NCC2CCC(C(=O)NCc3ccc4c(c3)OCO4)CC2)cc1 (stereo not given),3,16,-2,4,2,-1
N#CCSCC(=O)Nc1ccccc1,-19,15,-1,-3,4,4
CSCCC(NC(=O)c1ccco1)C(=O)N1CC(C)OC(C)C1 (stereo not given),1,-2,x,x,x,x
O=C(CSC1=NC(=O)C(c2ccccc2)C(=O)N1)Nc1ccccc1Cl (stereo not given),99*,0,-13,-2,6,7
COc1ccccc1N=c1scc(-c2ccc3c(c2)NC(=O)CO3)n1CC1CCCO1 (stereo not given),99*,-4,0,-1,-1,-14
CC1CN(C(=O)N2c3ccccc3Sc3ccccc32)CC(C)O1 (stereo not given),99*,-8,-4,1,0,-2
COc1ccc(NCc2nnc(SCC(=O)c3ccc(OC)cc3)o2)cc1,98*,0,2,2,21,-4
CCC(CO)Oc1cc(NC(=O)c2ccc(OC)cc2)c2ncn(C(C)C)c2c1 (stereo not given),-4,x,x,x,x,x
Cc1cccc(Oc2ccc(S(=O)(=O)N3CCCCC3)cc2N)c1,2,0,-4,6,-6,-9
Cc1cc(Oc2cc(N)cc([N+](=O)[O-])c2)ccc1Cl,0,-10,-6,-2,2,3
COc1ccc(CN2CC(C(=O)NCCCN3CCCC(C)C3)CC2=O)cc1 (stereo not given),-1,3,4,0,3,-5
C#CCOc1ccc(C2C3=C(CC(C)(C)CC3=O)N(CC(=O)O)C3=C2C(=O)CC(C)(C)C3)cc1OC,-5,-7,23,-2,32*,-1
O=S(=O)(Nc1ccc(N2CCCCC2)cc1)c1ccc(F)c(F)c1,99*,-12,-4,0,10,-1
CCN(CC(=O)Nc1cccc(OC)c1)c1ncnc2sc(C)c(C)c12,87*,-2,-26,-6,-4,4
SMILES,ALR H2O2 inh,ZTA counter,HCV NS3 hel inh,core dimer inh,M18AAP inhibitor,EBNA-1 inhibitor
Nn1c(SCC(=O)Nc2ccc(Oc3ccccc3)cc2)nnc1C1CC1,28,0,-1,-2,-4,6
O=C(NN1CCOCC1)c1ccc(Cl)c([N+](=O)[O-])c1,-18,13,12,-9,-3,-6
CCN(CC(=O)Nc1ccc(OC)cc1)C(=O)CSCC(=O)Nc1cc(C)on1,-3,-8,x,x,x,x
COc1cccc(N2CCN(c3nc(C)cc(C)c3C#N)CC2)c1,86*,7,-3,7,6,6
Cc1cc(/C=C2\SC(=Nc3ccccc3)NC2=O)c(C)n1-c1ccc(S(N)(=O)=O)cc1,-1,-10,5,63*,-5,-9
CCOc1cc(C(c2c(C)[nH][nH]c2=O)c2c(C)[nH][nH]c2=O)cc(Br)c1OC,32,5,-9,-1,30*,2
Cc1sc2nc(-c3ccc(Br)cc3)oc(=O)c2c1C,7,-9,14,6,-1,-8
CC#CC(=O)N1CCC(CCC(=O)N(C)Cc2ccccc2)CC1,3,-1,-15,0,-13,2
O=C(CSc1nc2c(sc3ccccc32)c(=O)n1CCCN1CCCC1)NCc1ccco1,98*,5,-6,2,8,4
